The species named for data set [1] is Homo sapiens. The experiment in a line: In vitro ability to inhibit the adhesion of neutrophil activated by tumor necrosis factor (alpha-TNF) to serum-coated plastic wells. Format: functional, organism-based. In short, it runs like this: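 Human blood PMN, isolated and RBC-lysed, at 4×10^6/mL were preincubated with compound (from 100× DMSO stocks) for 10 min at 37 °C in wells coated with 10% pooled human serum. TNF-α was then added to 0.6 nM and adherence run for 20 min. Adherent cells quantitated by BCA protein assay. Seven dilutions in duplicate gave IC50, averaged over at least three experiments ± SEM.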

The nature of data set [2]: LD50 value for endothelial cells was determined. The note with it: human, read-out: LD50 (the source's name). Format: ADME, cell-based, Endothelial cell. In short, it runs like this: (§1)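 Viability read-out for LD50: human PMN (isolated from heparinised blood of unmedicated volunteers) or endothelial cell suspension in phenol red-free medium, with compound, incubated in serum-coated wells for 30 min at 37 °C. Calcein AM (added as 2 μM solution in HBSS++) for a further 30 min. Fluorescence read at ex/em 485/535 nm from live-cell esterase cleavage.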

The nature of data set [3]: (§2) LD50 value for polymorphonuclear granulocytes was determined. It counts as ADME. The note with it: human, read-out: LD50 (the source's name). The gist of the method: as §1
The nature of data set [4]: In vitro ability to inhibit adherence of activated polymorphonuclear granulocytes to endothelial cells using IFN gamma-(HUVEC) assay was determined. The note with it: Homo sapiens.
For data set [5], the species on record is Homo sapiens. Description: In vitro ability to inhibit the adhesion of neutrophil activated by platelet activating factor (PAF) to serum-coated plastic wells was determined. Format: functional. The gist of the method: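 Human blood PMN, isolated and RBC-lysed, at 4×10^6/mL were preincubated with compound (from 100× DMSO stocks) for 10 min at 37 °C in wells coated with 10% pooled human serum. PAF was then added to 1 μM and adherence run for 10 min. Adherent cells quantitated by BCA protein assay. Seven dilutions in duplicate gave IC50, averaged over at least three experiments ± SEM.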

Data set [6] is described as follows: as §2. The note with it: Homo sapiens; read-out: LD50 (the source's name). It counts as functional. The gist of the method: as §1

In the data set filed under Homo sapiens [1], `O=C(O)c1ccc(OCCCCC2c3cc(Cl)ccc3-c3ccc(Cl)cc32)cc1` yielded an IC50 of 8.1 µM.

In turn, `O=C(O)CCC1c2ccccc2-c2ccccc21` came in with an IC50 in the data set filed under Homo sapiens [1] greater than 200 µM.

Turning to `O=C(O)c1cccc(OCCCC2c3ccccc3-c3ccccc32)c1`, half-maximal inhibition in the data set filed under Homo sapiens [1] (IC50) was put at 13.8 µM.

In turn, `O=C(N[C@@H](Cc1ccccc1)C(=O)O)OCC1c2ccccc2-c2ccccc21` registered an IC50 in the data set filed under Homo sapiens [1] of 58 µM.

The compound `O=C(O)CCCCC1c2ccccc2-c2ccccc21` yielded an IC50 in the data set listed under Homo sapiens [1] of 87 µM.

Consider `O=C(Nc1ccc(C(=O)O)cc1)OCC1c2ccccc2-c2ccccc21`, for which the IC50 in the data set filed under Homo sapiens [1] is greater than 500 µM.

`O=C(O)c1ccc(CC2c3cc(Cl)ccc3-c3ccc(Cl)cc32)cc1` had an IC50 in the data set filed under Homo sapiens [1] of 29.1 µM.

As to `O=C(O)C(CCCCC1c2ccccc2-c2ccccc21)Cc1ccccc1` (stereo unspecified), the CC50 in data set [2] was 72 µM; in data set [3], 79 µM. The IC50 in the data set listed under Homo sapiens [1] came to 6 µM; in data set [4] it was 10.2 µM.

In the data set filed under Homo sapiens [1], `CC(C)(C)c1ccc2c(c1)C(Cc1ccc(C(=O)O)cc1)c1cc(C(C)(C)C)ccc1-2` returned an IC50 greater than 200 µM.

In the data set listed under Homo sapiens [1], `O=C(Nc1ccc(C(=O)O)cc1)OC1c2ccccc2-c2ccccc21` showed an IC50 of 30 µM.

On to `O=C(O)CCCCCCCC1c2ccccc2-c2ccccc21`, for which inhibition in the data set filed under Homo sapiens [1] was half-maximal at 32.2 µM (IC50).

For `O=C(O)c1ccc(OCCCCC2c3ccccc3-c3ccccc32)cc1`, the CC50 was greater than 1000 µM in data set [2] and 113 µM in data set [3]. In addition, the figures for the IC50 (in the data set filed under Homo sapiens [5]; in the data set listed under Homo sapiens [1]; in data set [4]) were 5.2 µM, 7.53 µM and 19.8 µM, respectively.

In the case of `O=C(O)c1ccc(CC2c3ccccc3-c3ccccc32)cc1`, the values for the CC50 in data set [2] and in data set [3] were greater than 1000 µM and 306 µM, respectively. Further, the IC50 in the data set listed under Homo sapiens [5] was 17.8 µM; in the data set listed under Homo sapiens [1] it was 27.6 µM; in data set [4], 91.2 µM.

In the data set listed under Homo sapiens [1], `O=C(O)c1ccccc1OCCCC1c2ccccc2-c2ccccc21` gave an IC50 of 55.4 µM.

As for `O=C(Nc1ccccc1C(=O)O)OC1c2ccccc2-c2ccccc21`, in the data set filed under Homo sapiens [1], the IC50 was found to be 19 µM.

Compound `O=C(O)CCCCCC1c2ccccc2-c2ccccc21` came in with an IC50 in the data set listed under Homo sapiens [1] of 55.2 µM.

For `O=C(O)c1cccc(OCCCCC2c3ccccc3-c3ccccc32)c1`, the IC50 in the data set listed under Homo sapiens [1] worked out at 6.6 µM.

As to `O=C(O)c1ccccc1OCCC1c2ccccc2-c2ccccc21`, in the data set filed under Homo sapiens [1], half-maximal inhibition (IC50) was put at 73.3 µM.

Regarding `O=C(O)c1ccc(OCCCCCC2c3ccccc3-c3ccccc32)cc1`, the CC50 in data set [2] is greater than 1000 µM; in data set [3], 295 µM. Besides, the figures for the IC50 (in the data set filed under Homo sapiens [5]; in the data set listed under Homo sapiens [1]; in data set [4]) were 11.7 µM, 7.13 µM and 48.2 µM, respectively.

With `CC(C)(C)c1ccc2c(c1)C(CCCCOc1ccc(C(=O)O)cc1)c1cc(C(C)(C)C)ccc1-2`, 8 µM corresponded to half-maximal inhibition in the data set listed under Homo sapiens [1] (IC50).

Turning to `O=C(O)CCCC1c2ccccc2-c2ccccc21`, in the data set filed under Homo sapiens [1], the IC50 came to 97 µM.

`CC(C)C[C@H](NC(=O)OCC1c2ccccc2-c2ccccc21)C(=O)O` gave an IC50 in the data set listed under Homo sapiens [1] of 78 µM.

Regarding `O=C(O)c1ccc(C2c3ccccc3-c3ccccc32)cc1`, 81.6 µM corresponded to half-maximal inhibition in the data set listed under Homo sapiens [1] (IC50).

On to `O=C(Nc1ccc(C(=O)O)cc1)OCCC1c2cc(Cl)ccc2-c2ccc(Cl)cc21`, for which the CC50 in data set [2] came to 82.3 µM; in data set [6], 62.5 µM. For the same compound, the IC50 in the data set listed under Homo sapiens [5] worked out at 17.8 µM; in the data set filed under Homo sapiens [1] it was 9.8 µM; in data set [4], 26.1 µM.

`O=C(O)c1cccc(OCCC2c3ccccc3-c3ccccc32)c1` registered an IC50 in the data set listed under Homo sapiens [1] of 31 µM.

With `Cc1ccc2c(c1)C(COC(=O)N[C@@H](CC(C)C)C(=O)O)c1cc(C)ccc1-2`, the CC50 in data set [2] stood at 354 µM; in data set [3] it was 343 µM. For the same compound, the results for the IC50 (in the data set listed under Homo sapiens [5]; in the data set filed under Homo sapiens [1]; in data set [4]) were 31.7 µM, 41.7 µM and 117 µM, respectively.

Turning to `O=C(O)c1ccccc1OCCCCCC1c2ccccc2-c2ccccc21`, the IC50 in the data set listed under Homo sapiens [1] is 15.8 µM.

In the data set listed under Homo sapiens [1], `O=C(Nc1ccc(C(=O)O)cc1)OCCC1c2ccccc2-c2ccccc21` yielded an IC50 of 30 µM.

Take `O=C(O)C1c2ccccc2-c2ccccc21`: the IC50 in the data set listed under Homo sapiens [1] is greater than 200 µM.

On to `O=C(O)c1ccc(OCCCC2c3ccccc3-c3ccccc32)cc1`, for which the CC50 in data set [2] was greater than 1000 µM; in data set [3], 281 µM. Besides, the IC50 in the data set listed under Homo sapiens [5] turned out to be 36.4 µM; in the data set filed under Homo sapiens [1], 15.6 µM; in data set [4] it was 23.2 µM.

In the data set filed under Homo sapiens [1], `O=C(O)c1cccc(OCCCCCC2c3ccccc3-c3ccccc32)c1` yielded an IC50 of 5.23 µM.

For the compound `O=C(O)CCCCCCCCCC1c2ccccc2-c2ccccc21`, the IC50 in the data set listed under Homo sapiens [1] stood at 11.6 µM.

Take `O=C(O)CC1c2ccccc2-c2ccccc21`: the IC50 in the data set filed under Homo sapiens [1] was greater than 200 µM.

In turn, `O=C(O)c1ccc(OCCC2c3ccccc3-c3ccccc32)cc1` yielded an IC50 in the data set listed under Homo sapiens [1] of 14 µM.

The term IC50 denotes the concentration that inhibits the measured activity by half. The low end stands for greater potency in that assay, the high end for weaker potency in that assay.

These data come from ChEMBL document CHEMBL1128354, “Fluorenylalkanoic and benzoic acids as novel inhibitors of cell adhesion processes in leukocytes” (J Med Chem, 1995).
